Assay: Inhibition constant against Adenosine A2a receptor
In short: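 Membranes from HEK cells expressing human A2A receptor, incubated with 1 nM [3H]SCH-58261 and 10 test concentrations. Buffer: phosphate-buffered saline with 10 mM MgCl2, 0.04% methyl cellulose, adenosine deaminase and 4% DMSO. Incubation 60 min at 23 °C, then filtration and washes with cold water. Nonspecific binding defined with CGS-15943. Duplicates, each compound tested twice. IC50 from one-site fit, Ki by Cheng–Prusoff.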

| Ki | Compound |
| --- | --- |
| 6.7 nM | Cc1ccc2c(c1)-c1nc(N)nc(-c3ccco3)c1C2 |
| 0.8 nM | CC(C)c1ccc2c(c1)-c1nc(N)nc(-c3ccc(Br)o3)c1C2 |
| 3.9 nM | Nc1nc(-c2ccc(Br)o2)c2c(n1)-c1cc(N3CCCC3)ccc1C2 |
| 10.9 nM | Nc1nc(-c2ccc(Br)o2)c2c(n1)-c1cc(-c3ccccc3)ccc1C2 |
| 2.6 nM | CCc1ccc2c(c1)-c1nc(N)nc(-c3ccc(Br)o3)c1C2 |
| 1.6 nM | COc1ccc2c(c1)-c1nc(N)nc(-c3ccc(Br)o3)c1C2 |
| 1.7 nM | Nc1nc(-c2ccccc2)c2c(n1)-c1ccccc1C2=O |
| 8.1 nM | CC(C)(C)c1ccc2c(c1)-c1nc(N)nc(-c3ccc(Br)o3)c1C2 |
| 154 nM | Cc1ccc2c(c1)-c1nc(N)nc(-c3ccccn3)c1C2 |
| 172 nM | Nc1nc(-c2ccccc2)c2c(n1)-c1ccccc1CC2 |
| 168 nM | Nc1nc(-c2ccccc2)c2c(n1)-c1ccccc1C2O (stereo not given) |
| 40.5 nM | Nc1nc(-c2ccccc2)c2[nH]c3ccccc3c2n1 |
| 1 nM | Nc1nc(-c2ccc(Br)o2)c2c(n1)-c1cc(Cl)ccc1C2 |
| 4.2 nM | Cc1ccc2c(c1)-c1nc(N)nc(C3CCC(Br)O3)c1C2 (stereo not given) |
| 2.6 nM | Cc1ccc2c(c1)-c1nc(N)nc(-c3ccc(CO)o3)c1C2 |
| 4.2 nM | Cc1ccc2c(c1)-c1nc(N)nc(-c3ccc(Br)o3)c1C2 |
| 11 nM | Cc1ccc2c(c1)-c1nc(N)nc(-c3ccccc3)c1C2 |
| 7.1 nM | Cc1ccc2c(c1)-c1nc(N)nc(-c3ccc(C)o3)c1C2 |
| 9 nM | Nc1nc(-c2ccccc2)c2oc3ccccc3c2n1 |
| 56.9 nM | Cc1ccc2c(c1)-c1nc(N)nc(-c3ccncc3)c1C2 |

— ChEMBL document CHEMBL1141997, “The discovery and synthesis of novel adenosine receptor (A(2A)) antagonists” (Bioorg Med Chem Lett, 2005)
